A selection: hits, their analogues and other compounds. The true share with any hit is near 1.7%.
Pemphigus Ab inh = inhibitors of pemphigus antibody binding to DSG3, primary screen, biochemical, bead-based, flow cytometry, scFv-GFP. binding (percent of control), % at 10 µM. 0.48% of 310,000 active. Desmoglein-3 (Homo sapiens), P32926. DSG3-coupled beads, scFv-anti-DSG3-GFP binding; hits give low values;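 active means binding more than 3 SD below its plate's average and above zero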;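 further: hits lower antibody fragment binding to DSG3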
STEP block = STEP phosphatase inhibitors, primary screen, biochemical, fluorescence intensity, uHTS; AID 588621, 2011; 0.25% of 360,000 active; recombinant STEP, OMFP fluorogenic substrate; inhibition, % at 20 µM; Tyrosine-protein phosphatase non-receptor type 5 (Homo sapiens), P54829;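 active means inhibition at 20 µM, scaled per plate between control wells, above about 37%, limit read from the data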
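Also added – OMFP at 25 µM · Test system – STEP tyrosine phosphatase · Technique – FITC-channel fluorescence of OMFP product · Schedule – 20 min at room temperature, dark · Evaluation – control-normalized % inhibition with plate pattern correction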
SUMO1 PPI mod = modulators of SUMO1 protein-protein interactions, primary screen, biochemical, uHTS; Small ubiquitin-related modifier 1 (Homo sapiens), P63165; SUMO1 binding to a labelled peptide, TR-FRET, 1 h; inhibition, % at 20 µM; 0.33% of 360,000 active; AID 602429, 2012; in the data active means inhibition above about 37%
Target sequence (P63165 whole entry, looked up): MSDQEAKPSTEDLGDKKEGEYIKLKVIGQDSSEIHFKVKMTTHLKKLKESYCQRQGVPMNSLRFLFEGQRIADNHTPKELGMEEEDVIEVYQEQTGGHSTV
LMPTP block = LMPTP phosphatase inhibitors, primary screen, biochemical, fluorescence intensity, uHTS. recombinant LMPTP-A, OMFP fluorogenic substrate. inhibition, % at 20 µM. 0.22% of 360,000 active;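 active means compounds that cut the enzyme signal by at least half of the control window in the single-dose screen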
Target sequence (P24666 whole entry, looked up): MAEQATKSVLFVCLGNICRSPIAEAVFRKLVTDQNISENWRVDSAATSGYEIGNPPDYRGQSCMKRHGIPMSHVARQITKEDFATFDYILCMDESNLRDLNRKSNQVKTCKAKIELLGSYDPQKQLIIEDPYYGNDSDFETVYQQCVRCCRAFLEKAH
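Test system: LMPTP-A, protein tyrosine phosphatase of low molecular weight; Input: 0.625 nM enzyme; Incubation: 50 min dark incubation at room temperature; Signal: endpoint fluorescence intensity from OMFP dephosphorylation; Read-out basis: % inhibition versus control wells.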
Scp1 inh = Scp-1 phosphatase inhibitors, primary screen, biochemical, colorimetric, uHTS | Carboxy-terminal domain RNA polymerase II polypeptide A small phosphatase 1 (Homo … | Recombinant Scp1, phosphopeptide, malachite green phosphate absorbance | inhibition, % at 20 µM | 0.88% of 340,000 active;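 active means inhibition above about 50% at 20 µM, limit read from the data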
Target sequence (Q9GZU7 76-261 limits assumed): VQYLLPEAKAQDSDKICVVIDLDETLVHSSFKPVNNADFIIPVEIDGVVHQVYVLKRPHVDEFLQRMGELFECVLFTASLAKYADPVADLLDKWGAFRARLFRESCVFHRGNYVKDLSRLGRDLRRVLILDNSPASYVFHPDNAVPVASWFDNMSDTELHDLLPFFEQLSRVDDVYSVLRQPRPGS
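System: truncated SCP-1 phosphatase (76-261aa); medium: Tris acetate buffer pH 5.5 with MgCl2 and Tween-20; incubation: 45 min room-temperature reaction, 5 min colour, 30 min stabiliser; compound: single 20 µM dose, 1% DMSO; reagent: Phosphorylated 17-residue peptide substrate; read-out: % inhibition at 20 µM; technique: colorimetric free-phosphate detection, absorbance 630 nm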
Scp-1 conf = Scp-1 phosphatase inhibitors, retest, confirmation, biochemical, colorimetric, single concentration. recombinant SCP-1 catalytic domain, phosphate release, malachite green absorbance. shares compounds with Scp1 inh. inhibition, % at 20 µM. 61% of 2,500 active
MG interference = colorimetric readout interference by compounds, confirmation, artefact control for Scp-1 inhibitor project, biochemical, single concentration | shares compounds with Scp1 inh | Colorimetric interference counterscreen, malachite green absorbance 630 nm | apparent inhibition (interference), % at 20 µM | 2,500 tested, under 10 active | AID 540313, 2011;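 further: compounds added after enzyme reaction finished so only phosphate colour detection is probed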
Scp-1 Tm shift = Scp-1 binding by thermal shift, confirmation, orthogonal assay for Scp-1 inhibitor project, biophysical, differential scanning fluorimetry; shares compounds with Scp1 inh; Recombinant SCP1, Sypro Orange thermal shift Tm; thermal shift relative to vanadate control, % at 40 µM; 25% of 1,500 active;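 active means substances whose mean melting-temperature shift, as a percentage of the reference inhibitor's shift, reaches about 5.3%, limit read from the data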
A number is an active result; i = inactive; ? = inconclusive; nt = no result given.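 How the source made its calls, unless noted: active means inhibition of at least 30% at 20 µM; inactive means the rest.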

SMILES	Pemphigus Ab inh	STEP block	SUMO1 PPI mod	LMPTP block	Scp1 inh	Scp-1 conf	MG interference	Scp-1 Tm shift
Cc1c(C(=O)OCC(=O)N2CCC(C)CC2)oc2ccccc12	i	i	i	i	i	nt	nt	nt
Cc1ccc(-n2c(=O)c3cc4c(=O)n(-c5ccc(C)c(C)c5)c(=O)c4c(C(=O)c4ccc(C(=O)O)cc4)c3c2=O)cc1C	i	96.6	89.8	83.2	90.9	74.6	i	10.4
COc1ccc(NS(=O)(=O)c2cccc(C(=O)N/N=C/c3c(F)c(F)c(F)c(F)c3F)c2)cc1	i	i	i	i	75	52	i	7.3
CCCOc1ccc(-c2nc(C#N)c(N3CCC(C(N)=O)CC3)o2)cc1	i	i	i	i	i	nt	nt	nt
O=C(N/N=C/C=C/c1ccco1)C(O)c1ccccc1 (stereo not given)	i	i	i	i	62	53	i	i
Cn1nc(C(=O)NNC(=O)CCOc2ccc(C(C)(C)C)cc2)c2ccccc2c1=O	i	i	i	i	i	nt	nt	nt
COc1cc2ccccc2cc1C(=O)NC(=S)Nc1ccc(C(=O)O)cc1	i	i	i	i	61.2	51.6	i	i
O=C(O)c1cc(N/N=C/C=C/c2ccccc2[N+](=O)[O-])ccc1Cl	i	i	i	i	i	nt	nt	nt
COc1ccc(/C=N/NC(=O)c2cccc(NC(=O)c3ccc(Cl)cc3)c2)c(OC)c1	nt	i	i	i	83	66	i	i
CCOC(=O)c1ccc(N/C=C/C(=O)c2ccccc2)cc1	i	i	i	i	i	nt	nt	nt
O=C(CN1CC(=O)Nc2ccccc21)NCCc1ccc(Cl)cc1Cl	i	i	i	i	i	nt	nt	nt
Clc1nc(Cl)nc(-c2cn(-c3ccccc3)c3ccccc23)n1	i	nt	nt	nt	91	72	i	i
O=C(CN1C(=O)S/C(=C\c2ccc(O)c([N+](=O)[O-])c2)C1=O)Nc1ccc(N2CCOCC2)cc1	i	i	i	i	62	60	i	i
CC(C(=O)Nc1ccccc1)N(C)CCOc1ccc(Br)cc1 (stereo not given)	i	i	i	i	i	nt	nt	nt
COc1ccccc1N1CCN(C2CCCN(C(=O)CCn3cncn3)C2)CC1 (stereo not given)	i	i	i	i	i	nt	nt	nt
COc1ccccc1NC(=O)c1coc(=O)c(Br)c1	i	i	i	i	66	i	i	nt
COc1cc(/C=C2\C(=N)N3N=C(S(C)(=O)=O)SC3=NC2=O)ccc1OC(=O)c1ccco1	i	i	i	i	52	68	i	11
COc1ccc2nc(Nc3nc(CSc4nnnn4-c4ccccc4)cc(=O)[nH]3)nc(C)c2c1	i	i	i	i	83	i	i	nt
Cc1ccccc1NC(=O)CN1C(=O)N/C(=C\c2ccccc2OCc2ccc(C(=O)O)cc2)C1=O	nt	i	i	i	103	83	i	i
C/C=C\C(=O)Nc1cccc(C2=NOC3(C2)C[C@@H](C(N)=O)N(C(=O)C2(C)CC2)C3)c1 (stereo not given in full)	i	i	i	i	i	nt	nt	nt
O=C(N/N=C/c1ccc(O)cc1)c1cccc(C(F)(F)F)c1	i	i	i	i	i	nt	nt	nt
O=C(CSc1nc2[nH]ncc2c(=O)[nH]1)Nc1ccccc1C(F)(F)F	i	i	i	i	51	i	i	nt
CCOC1=C2CN(S(=O)(=O)c3ccc(C)cc3)[C@H](c3ccccc3)C[C@H]2[C@H]2C(=O)N(c3ccccc3)C(=O)[C@H]2C1	nt	i	i	i	nt	nt	nt	nt
Cc1ccc(S(=O)(=O)NC(C)CCc2ccccc2)cc1C(N)=O (stereo not given)	i	i	i	i	i	i	i	nt
COc1ccc(CCC(=O)N2CCCc3ccccc32)cc1	?	i	i	i	i	nt	nt	nt
SMILES	Pemphigus Ab inh	STEP block	SUMO1 PPI mod	LMPTP block	Scp1 inh	Scp-1 conf	MG interference	Scp-1 Tm shift
CN(C(=O)CC1C(=O)NCCN1Cc1cccc(F)c1F)C1CC(C)(C)NC(C)(C)C1 (stereo not given)	i	i	i	i	i	nt	nt	nt
CC(C)(C)C1CCc2c(sc(NC(=O)CSc3nnc(-c4ccccc4)o3)c2C#N)C1 (stereo not given)	i	i	i	i	i	nt	nt	nt
Cc1ccc(S(=O)(=O)Nc2csc(C)c2C(=O)O)cc1	i	nt	nt	nt	61	59	i	15
COCCn1c(=O)c2c(nc3n2CC(C)CN3Cc2ccccc2)n(C)c1=O (stereo not given)	nt	i	i	i	i	nt	nt	nt
CC1(C(=O)NS(=O)(=O)c2ccccc2)CCN1C(=O)CC1CCCCC1 (stereo not given)	nt	i	i	i	nt	nt	nt	nt
O=C(NC(=O)N1CCCC1)c1csnn1	i	i	i	i	i	nt	nt	nt
COc1ccc(S(=O)(=O)N(C)C[C@H]2Oc3c(NC(=O)Nc4c(C)noc4C)cccc3C(=O)N([C@@H](C)CO)C[C@H]2C)cc1	i	i	i	i	56	i	i	nt
O=C(CCC1CCCCC1)Nc1nncs1	i	i	i	i	i	nt	nt	nt
O=C(O)c1cccc(-n2cccc2/C=C2/SC(=O)N(CC(=O)N3CCCC3)C2=O)c1	i	i	i	i	67	54	i	i
COc1ccc(CNC(=O)CSc2nnc3c(n2)[nH]c2ccc(OC)cc23)cc1	i	i	i	i	65	70	i	i
Cc1ccc2[nH]c(O)c(N=NC(=O)c3ccc(NS(=O)(=O)c4cccs4)cc3)c2c1	i	58	i	i	100	58	i	i
COc1ccc(NC(=O)N(C)C[C@H]2Oc3c(NC(=O)c4ccncc4)cccc3C(=O)N([C@H](C)CO)C[C@@H]2C)cc1	i	i	i	i	61	i	i	nt
COc1cccc(C(=O)Nc2ccc3c(c2)C(=O)c2ccccc2C3=O)c1	i	59.6	i	i	74.6	64.2	i	5.4
CSc1c(CN2CCN(C)CC2)c2ccccc2n1C	i	i	i	i	i	nt	nt	nt
O=C(O)c1ccc(COc2ccccc2C=C2C(=O)c3ccccc3C2=O)cc1	i	i	i	i	68	69	i	8.2
C=CCNC(=O)C1=NN(c2c(F)c(F)cc(F)c2F)C(=O)CC1	i	i	i	i	i	nt	nt	nt
O=C(CSc1nnnn1-c1ccc(F)cc1)Nc1ccccc1F	i	i	i	i	i	nt	nt	nt
CCOC(=O)[C@H]1[C@H]2COc3ccc(Br)cc3[C@@H]2N2C(=O)[C@H](C)NC(=O)[C@@]12C	i	i	i	i	i	nt	nt	nt
COc1cc(C(=O)OCC(=O)NC2CC2)ccc1OCCC(C)C	nt	i	i	i	i	nt	nt	nt
CCCC(C(=O)NC1CCCC1)N(C(=O)Cn1nnc(-c2ccc(C)o2)n1)c1ccccc1F (stereo not given)	nt	i	i	i	i	nt	nt	nt
Cc1ccccc1NC(=O)C(=O)NNC(=O)COc1ccc2ccccc2c1	i	i	i	i	52	69	i	i

Bioassay records from PubChem.
